Drawing on ChEMBL document CHEMBL3421617, “Synthesis of selenazolopyridine derivatives with capability to induce apoptosis in human breast carcinoma MCF-7 cells through scavenge of intracellular ROS” (Eur J Med Chem, 2015), this text covers IC50, Activity and inhibition for seven compounds.

Data set [1] has as its system HepG2. The data set can be described thus: Cytotoxicity against human HepG2 cells assessed as cell viability after 72 hrs by MTT assay. In kind it is functional, cell-based. As to conditions: HepG2, 72 h. In a few lines:
(§1)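 Cells obtained from ATCC; human normal liver L02 included as the non-cancer line. Cells treated with various concentrations for 72 h. Viability read by MTT assay and IC50 values calculated from the concentration series.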
A general note: Tetrazolium assays rely on reduction of a dye to a coloured formazan, in cell work by metabolically active cells.

Data set [2] is described as follows: Cytotoxicity against human L02 cells assessed as cell viability after 72 hrs by MTT assay. In kind it is cell-based. As to conditions: L02, 72 h. In a few lines:
as §1

The test system of data set [3] is MCF7. The data set can be described thus: Cytotoxicity against human MCF7 cells assessed as cell viability after 72 hrs by MTT assay. Type of data set: functional, cell-based. As to conditions: for IC50: MCF7, 72 h. In a few lines: as §1
Data set [4] has as its system MCF7. The data set can be described thus: Cell cycle arrest in human MCF7 cells assessed as cells at S phase at 40 uM by flow cytometry (reference value: 16.6%). In kind it is functional. In general terms: Flow cytometry measures light scatter and fluorescence of single cells or particles in a stream.
Data set [5] deals with MCF7. The data set can be described thus: Cell cycle arrest in human MCF7 cells assessed as cells at G0/G1 phase at 40 uM by flow cytometry (reference value: 41.9%). Type of data set: functional.
In data set [6] the test system is MCF7. The data set can be described thus: Cell cycle arrest in human MCF7 cells assessed as cells at Sub-G1 phase at 20 uM by flow cytometry (reference value: 3.3%). Type of data set: functional.
For data set [7], the system named is MCF7. The data set can be described thus: Cell cycle arrest in human MCF7 cells assessed as cells at G0/G1 phase at 20 uM by flow cytometry (reference value: 41.9%). Type of data set: functional.
Data set [8] relates to MCF7. The data set can be described thus: Cell cycle arrest in human MCF7 cells assessed as cells at Sub-G1 phase by flow cytometry. In kind it is functional, cell-based.
Data set [9] deals with MCF7. The data set can be described thus: Cell cycle arrest in human MCF7 cells assessed as cells at G2/M phase at 30 uM by flow cytometry (reference value: 41.5%). In kind it is functional.
Data set [10] can be described thus: Antioxidant activity assessed as ABTS radical scavenging activity. As to conditions: TDE = time-dependent effect. In kind it is physicochemical.
Data set [11] is described as follows: Antioxidant activity assessed as DPPH free radical scavenging activity. In kind it is physicochemical. As to conditions: TDE = time-dependent effect. In general terms: Loss of DPPH colour is used to gauge radical scavenging.
In data set [12] the test system is MCF7. The data set can be described thus: Inhibition of intracellular ROS production in human MCF7 cells assessed as decrease in DHE fluorescence intensity after 30 mins. In kind it is functional, cell-based. In a few lines:
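MCF-7 cells loaded with 10 µM DHE in PBS for 30 min, then exposed to different concentrations of compound. Intracellular ROS followed as DHE fluorescence on a microplate reader, excitation 300 nm and emission 610 nm, over 30 min.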

In data set [13] the test system is MCF7. The data set can be described thus: Inhibition of intracellular ROS production in human MCF7 cells assessed as decrease in DHE fluorescence intensity at 80 uM after 30 mins by fluorescence microscopy. Type of data set: functional, cell-based. In a few lines: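 Cells loaded with DHE (10 µM) in a culture dish at 37 °C for 30 min, then treated at 80 µM. Imaged at once by fluorescence microscopy, with red DHE fluorescence followed for 30 min.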

For data set [14], the system named is MCF7. The data set can be described thus: Cell cycle arrest in human MCF7 cells assessed as cells at S phase at 20 uM by flow cytometry (reference value: 16.6%). Type of data set: functional.
The subject of data set [15] is MCF7. The data set can be described thus: Cell cycle arrest in human MCF7 cells assessed as cells at G2/M phase at 40 uM by flow cytometry (reference value: 41.5%). In kind it is functional.
Data set [16] has as its system MCF7. The data set can be described thus: Cell cycle arrest in human MCF7 cells assessed as cells at Sub-G1 phase at 40 uM by flow cytometry (reference value: 3.3%). Type of data set: functional.
The subject of data set [17] is MCF7. The data set can be described thus: Cell cycle arrest in human MCF7 cells assessed as cells at G0/G1 phase at 30 uM by flow cytometry (reference value: 41.9%). Type of data set: functional.
Data set [18] relates to MCF7. The data set can be described thus: Cell cycle arrest in human MCF7 cells assessed as cells at Sub-G1 phase at 30 uM by flow cytometry (reference value: 3.3%). In kind it is functional.
The test system of data set [19] is MCF7. The data set can be described thus: Cell cycle arrest in human MCF7 cells assessed as cells at S phase at 30 uM by flow cytometry (reference value: 16.6%). In kind it is functional.
Data set [20] relates to MCF7. The data set can be described thus: Cell cycle arrest in human MCF7 cells assessed as cells at G2/M phase at 20 uM by flow cytometry (reference value: 41.5%). Type of data set: functional.

For orientation: IC50 means the concentration needed to halve the response being measured.

The structures appear in SMILES notation. The source made the active and inactive calls. The rule behind the calls is not given here.

Consider `Cc1ccc(Nc2nc3cccnc3[se]2)cc1C`, for which the IC50 worked out at 145 µM in data set [1], 182 µM in data set [2] and 202 µM in data set [3].

`Cc1cccc(Nc2nc3cccnc3[se]2)c1`: the IC50 in data set [1] stood at 56.7 µM; in [2], 54.3 µM; in data set [3], 56.4 µM.

Take `Cc1ccc(Nc2nc3cccnc3[se]2)cc1`: the IC50 in [1] stood at 235 µM; in data set [2] it was 207 µM; in data set [3], 91.5 µM.

Consider `Cc1ccccc1Nc1nc2cccnc2[se]1`, for which the IC50 in data set [1] was determined as 507 µM; in [2] it was 121 µM; in data set [3] it was 52.5 µM.

On to `Brc1ccccc1Nc1nc2cccnc2[se]1`, for which the IC50 in data set [1] was 74.2 µM; in data set [2], 169 µM; in data set [3] it was 185 µM.

For the compound `c1ccc(Nc2nc3cccnc3[se]2)cc1`, the Activity was 25.8% in data set [4]; 50.8% in data set [5]; 27.1% in data set [6]; 58.2% in data set [7]; “Dose-dependent effect” in data set [8]; 20.3% in data set [9]. The Activity result is on record as “tde” in [10]; “tde” in data set [11]; 34.3% in [14]; 13.4% in data set [15]; 58.3% in data set [16]; 50.5% in [17]. Besides, the results for the Activity in data set [18], in data set [19] and in data set [20] were 36.7%, 22.3% and 7.5%, respectively. The values for the IC50 in data set [1], in data set [2] and in [3] were 57.1 µM, 164 µM and 22.5 µM, respectively. The inhibition result in data set [12] and in data set [3] was “Dose-dependent effect” in each case. In addition, the inhibition entry in data set [13] is “Active”.

On to `Clc1ccccc1Nc1nc2cccnc2[se]1`, for which the IC50 in data set [1] amounted to 181 µM; in [2] it was 84.6 µM; in data set [3], 43.3 µM.
